Source: ChEMBL document CHEMBL3351600, “Sulfur, selenium and tellurium pseudopeptides: synthesis and biological evaluation” (Bioorg Med Chem, 2014)

Assays:
ACHN = test: Growth inhibition of human ACHN cells after 48 hrs; format: functional
Summary of the method: (§1)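 NCI-60 human tumour cell line panel screen run at the US National Cancer Institute under its standard cytotoxicity protocol. It covers leukaemia, NSCLC, colon, CNS, melanoma, ovarian, renal, prostate and breast lines. An initial single-dose test was followed by five-dose testing with 48 h compound exposure.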

CAKI-1 = test: Growth inhibition of human CAKI-1 cells after 48 hrs; format: functional; conditions: CAKI-1, 48 h; summary of the method: as §1
SN12C = test: Growth inhibition of human SN12C cells after 48 hrs; format: functional
Summary of the method: (§2)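 Run by the NCI 58-cell-line screen under its standard cytotoxicity protocol. Compounds were first tested at a single dose, then at five doses. Cells were exposed to compound for 48 h.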

TK-10 = test: Growth inhibition of human TK10 cells after 48 hrs; format: functional; conditions: TK-10, 48 h; summary of the method: as §2
[1] = Growth inhibition of human PC3 cells after 48 hrs; format: functional; conditions: PC-3, 48 h; summary of the method: as §1
MCF7 [2] = test: Growth inhibition of human MCF7 cells after 48 hrs; format: functional; conditions: MCF7, 48 h; summary of the method: as §1
[3] = Growth inhibition of human Hs 578T cells after 48 hrs; format: functional; summary of the method: as §1
MDA-MB-468 = test: Growth inhibition of human MDA-MB-468 cells after 48 hrs; format: functional; conditions: MDA-MB-468, 48 h; summary of the method: as §1
MCF7 [4] = test: Cytotoxicity against human MCF7 cells assessed as cell viability after 24 hrs incubation by MTT assay; format: functional, cell-based; conditions: MCF7, 24 h
Summary of the method: (§3)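 Cell lines came from DSMZ; primary human fibroblasts served as non-cancer controls. Cells were grown in medium with 10% FCS, seeded at 50,000 cells/ml, and grown 2 days at 37 °C, 10% CO2. Serial dilutions were then added for 24 h. MTT (final 0.5 mg/ml) was added for 2 h. Formazan was pelleted, PBS-washed, dissolved in isopropanol/0.4% HCl and read at 590 nm. Two parallel experiments were run. IC50 was taken as the concentration giving 50% of untreated-control absorbance.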

A-431 = test: Cytotoxicity against human A431 cells assessed as cell viability after 24 hrs incubation by MTT assay; format: functional, cell-based; conditions: A-431, 24 h; summary of the method: as §3
Saccharomyces cerevisiae = test: Antimicrobial activity against Saccharomyces cerevisiae assessed as inhibition at 20 ug/6 mm disk after 1 to 2 days by agar diffusion assay; format: functional
Summary of the method: (§4)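 Standard agar diffusion: 6-mm paper disks loaded with 20 µg of compound were placed on inoculated plates. Inhibition-zone diameter (mm) was read after 1 and 2 days of growth.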

Candida albicans = test: Antimicrobial activity against Candida albicans assessed as inhibition at 20 ug/6 mm disk after 1 to 2 days by agar diffusion assay; format: functional; summary of the method: as §4
Aspergillus niger = test: Antimicrobial activity against Aspergillus niger assessed as inhibition at 20 ug/6 mm disk after 1 to 2 days by agar diffusion assay; format: functional; summary of the method: as §4
Micrococcus luteus = test: Antimicrobial activity against Micrococcus luteus assessed as inhibition at 20 ug/6 mm disk after 1 to 2 days by agar diffusion assay; format: functional; summary of the method: as §4
Staphylococcus aureus = test: Antimicrobial activity against Staphylococcus aureus assessed as inhibition at 20 ug/6 mm disk after 1 to 2 days by agar diffusion assay; format: functional; summary of the method: as §4
Pseudomonas aeruginosa = test: Antimicrobial activity against Pseudomonas aeruginosa assessed as inhibition at 20 ug/6 mm disk after 1 to 2 days by agar diffusion assay; format: functional; summary of the method: as §4
Escherichia coli = test: Antimicrobial activity against Escherichia coli tolC assessed as inhibition at 20 ug/6 mm disk after 1 to 2 days by agar diffusion assay; format: functional; summary of the method: as §4
[5] = Growth inhibition of human RPMI8226 cells after 48 hrs; format: functional; conditions: RPMI-8226, 48 h; summary of the method: as §1
A549 = test: Growth inhibition of human A549/ATCC cells after 48 hrs; format: functional; conditions: A549, 48 h; summary of the method: as §1
[6] = Growth inhibition of human EKVX cells after 48 hrs; format: functional; summary of the method: as §1
HOP-62 = test: Growth inhibition of human HOP62 cells after 48 hrs; format: functional; conditions: HOP-62, 48 h; summary of the method: as §1
[7] = Growth inhibition of human HOP92 cells after 48 hrs; format: functional; conditions: HOP-92, 48 h; summary of the method: as §1
NCI-H226 = test: Growth inhibition of human NCI-H226 cells after 48 hrs; format: functional; conditions: NCI-H226, 48 h; summary of the method: as §1
NCI-H322M = test: Growth inhibition of human NCI-H322M cells after 48 hrs; format: functional; summary of the method: as §1
[8] = Growth inhibition of human HCT116 cells after 48 hrs; format: functional; conditions: HCT-116, 48 h; summary of the method: as §1
KM12 = test: Growth inhibition of human KM12 cells after 48 hrs; format: functional; conditions: KM12, 48 h; summary of the method: as §1
U-251 = test: Growth inhibition of human U251 cells after 48 hrs; format: functional; conditions: U-251, 48 h, read-out: pLC50 (the source's name) (converted); summary of the method: as §2
MDA-MB-435 = test: Growth inhibition of human MDA-MB-435 cells after 48 hrs; format: functional; conditions: MDA-MB-435, 48 h; summary of the method: as §1
[9] = Growth inhibition of human UACC257 cells after 48 hrs; format: functional; conditions: UACC-257, 48 h; summary of the method: as §2
[10] = Growth inhibition of human OVCAR4 cells after 48 hrs; format: functional; conditions: OVCAR-4, 48 h; summary of the method: as §1
[11] = Growth inhibition of human OVCAR8 cells after 48 hrs; format: functional; conditions: OVCAR-8, 48 h; summary of the method: as §1
[12] = Growth inhibition of human NCI-ADR-RES cells after 48 hrs; format: functional; summary of the method: as §1
A498 = test: Growth inhibition of human A498 cells after 48 hrs; format: functional; conditions: A498, 48 h; summary of the method: as §1
[13] = read-out: pLC50 (the source's name) (converted)

COc1ccc(N(CC(=O)NCCC[Te]c2ccccc2)C(=O)CCSC2=C(C)C(=O)c3ccccc3C2=O)cc1
GI50 (ACHN): 1350 nM | LC50 (ACHN): 6.76 µM | TGI (ACHN; read-out: pTGI (converted)): 3.02 µM | GI50 (CAKI-1): 3.09 µM | LC50 (CAKI-1): 21.4 µM | TGI (CAKI-1; read-out: pTGI (converted)): 6.17 µM | LC50 (SN12C): 23.4 µM | GI50 (TK-10): 2820 nM | LC50 (TK-10): 28.8 µM | TGI (TK-10; read-out: pTGI (converted)): 6.92 µM | LC50 [1]: 14.8 µM | GI50 (MCF7 [2]): 490 nM | LC50 (concentration killing 50% of cells) (MCF7 [2]): 75.9 µM | TGI (MCF7 [2]; read-out: pTGI (converted)): 12 µM | GI50 [3]: 1780 nM | LC50 [3]: > 100 µM | GI50 (MDA-MB-468): 1660 nM | LC50 (MDA-MB-468): 6.76 µM | TGI (MDA-MB-468; read-out: pTGI (converted)): 3.39 µM | IC50 (MCF7 [4]): 7 µM | IC50 (A-431): 1000 nM | diameter of the inhibition zone (DIZ) (Saccharomyces cerevisiae): 0 mm | diameter of the inhibition zone (DIZ) (Candida albicans): 0 mm | diameter of the inhibition zone (DIZ) (Aspergillus niger): 0 mm | diameter of the inhibition zone (DIZ) (Micrococcus luteus): 8 mm | diameter of the inhibition zone (DIZ) (Staphylococcus aureus): 11 mm | diameter of the inhibition zone (DIZ) (Pseudomonas aeruginosa): 0 mm | diameter of the inhibition zone (DIZ) (Escherichia coli): 12 mm | GI50 [5]: 550 nM | CC50 [5, 13]: > 100 µM | TGI ([5]; read-out: pTGI (converted)): 3.09 µM | GI50 (A549): 257 nM | CC50 (A549; [13]): 3.47 µM | TGI (A549; read-out: pTGI (converted)): 724 nM | GI50 [6]: 380 nM | CC50 [6, 13]: > 100 µM | TGI ([6]; read-out: pTGI (converted)): 3.31 µM | GI50 (HOP-62): 339 nM | CC50 (HOP-62; [13]): 3.8 µM | TGI (HOP-62; read-out: pTGI (converted)): 1000 nM | GI50 [7]: 1450 nM | CC50 [7, 13]: 13.2 µM | TGI ([7]; read-out: pTGI (converted)): 3.98 µM | GI50 (NCI-H226): 1620 nM | TGI (NCI-H226; read-out: pTGI (converted)): 3.63 µM | GI50 (NCI-H322M): 2090 nM | CC50 (NCI-H322M; [13]): 60.3 µM | TGI (NCI-H322M; read-out: pTGI (converted)): 6.03 µM | GI50 [8]: 339 nM | CC50 [8, 13]: 5.5 µM | TGI ([8]; read-out: pTGI (converted)): 1290 nM | GI50 (KM12): 417 nM | CC50 (KM12; [13]): 5.13 µM | TGI (KM12; read-out: pTGI (converted)): 1510 nM | CC50 (U-251): > 100 µM | GI50 (MDA-MB-435): 2450 nM | CC50 (MDA-MB-435; [13]): 26.9 µM | TGI (MDA-MB-435; read-out: pTGI (converted)): 6.31 µM | GI50 [9]: 2040 nM | CC50 [9, 13]: 16.6 µM | TGI ([9]; read-out: pTGI (converted)): 5.01 µM | GI50 [10]: 2630 nM | LC50 [10]: 31.6 µM | TGI ([10]; read-out: pTGI (converted)): 10.2 µM | GI50 [11]: 589 nM | LC50 [11]: 30.9 µM | TGI ([11]; read-out: pTGI (converted)): 3.8 µM | GI50 [12]: 955 nM | LC50 [12]: 41.7 µM | TGI ([12]; read-out: pTGI (converted)): 5.01 µM | GI50 (A498): 1350 nM | TGI (A498; read-out: pTGI (converted)): 3.24 µM | Retention_time: 0.938 min
